The list is not random: actives were taken first. Their share in the collection is about 1.5%.
GalR3 antag: human GalR3 antagonism. actives 0.44% (n = 360,000). O60755. HEK293 GalR3-CNG cAMP membrane potential fluorescence; galR3 body fused to GalR1 C-terminus. inhibition, % at 3 µM. AID 651719;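 active = inhibition above the screen-wide average plus 3 SD, cut at about 13% in these data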;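 note: forskolin and galanin both at EC90 stimulate the cells; cAMP rise reported by CNG channel membrane potential dye signal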
Target sequence (O60755 1-299 limits assumed): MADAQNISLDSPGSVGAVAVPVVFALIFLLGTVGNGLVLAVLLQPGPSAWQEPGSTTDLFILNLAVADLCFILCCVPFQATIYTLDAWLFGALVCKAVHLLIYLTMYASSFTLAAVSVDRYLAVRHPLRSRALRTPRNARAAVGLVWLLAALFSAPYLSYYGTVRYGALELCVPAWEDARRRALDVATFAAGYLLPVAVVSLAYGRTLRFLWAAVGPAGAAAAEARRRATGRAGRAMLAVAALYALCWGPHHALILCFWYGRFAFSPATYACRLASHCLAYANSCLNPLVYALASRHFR
NR2E3 ag-1: agonists of human nuclear receptor NR2E3; actives 0.12% (n = 320,000); Q9Y5X4; GST-NR2E3/biotin-RetCOR TR-FRET, 1536-well; inhibition of corepressor binding, % at 4.78 µM;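 active = percent inhibition above the cutoff of mean plus 3 SD of all tested compounds, set per screening campaign, cut at about 20% in these data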
Target sequence (Q9Y5X4 whole entry, looked up): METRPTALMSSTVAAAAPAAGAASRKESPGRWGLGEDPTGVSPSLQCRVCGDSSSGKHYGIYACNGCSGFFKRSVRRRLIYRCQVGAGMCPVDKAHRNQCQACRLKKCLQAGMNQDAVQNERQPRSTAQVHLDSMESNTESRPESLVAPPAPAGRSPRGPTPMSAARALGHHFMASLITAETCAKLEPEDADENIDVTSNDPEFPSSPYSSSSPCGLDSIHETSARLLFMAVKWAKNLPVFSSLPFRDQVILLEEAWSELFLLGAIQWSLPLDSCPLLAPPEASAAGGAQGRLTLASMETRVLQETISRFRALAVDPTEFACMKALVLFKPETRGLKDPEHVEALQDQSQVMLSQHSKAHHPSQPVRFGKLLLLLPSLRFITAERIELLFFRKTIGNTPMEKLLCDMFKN
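Test system: GST-NR2E3 and biotin-RetCOR proteins | Quantity: 1.35 nM GST-tagged NR2E3 final | Medium: Tris pH 7.5 | Also added: 7 nM biotin-RetCOR | Dosing: Compound at 4.8 µM, single dose | Timing: 5 h at 4 °C | Detection: Time-resolved FRET | Read-out basis: Percent inhibition | Benchmarks: Biotin wells as high control, 0.6% DMSO wells as low control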
JMJD2C inh: blocks human GASC-1 demethylase activity. actives 0.069% (n = 330,000). GST-JMJD2C(1-420) H3K9me3 demethylation, DELFIA europium. inhibition, % at 2.35 µM;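 active = more than half of a compound's replicate wells show inhibition beyond 50%, single wells judged on their own value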;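 note: signal counts dimethyl H3K9 product captured on neutravidin plate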
697 NFkB inh: lowers PMA/ionomycin-induced NF-kB signal in 697 B cells | actives 0.33% (n = 330,000) | 697 B-cell NF-kB luciferase reporter, 16 h | AID 435022 | inhibition, % at 4 µM; in the data active = inhibition above about 35%
Jurkat NFkB inh: lowers PMA/ionomycin-induced NF-kB signal in Jurkat cells; PMA/ionomycin-induced NF-kB luciferase reporter, luminescence; inhibition, % at 4 µM; actives 0.53% (n = 330,000); in the data active = inhibition above about 50%
NR2E3 ag-2: agonists of human NR2E3 nuclear receptor. Q9Y5X4. CHO-S Gal4-NCOR/VP16-NR2E3 two-hybrid, luciferase. inhibition of corepressor binding, % at 3.98 µM. actives 0.35% (n = 360,000);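 active = inhibition above the mean of all tested compounds plus 3 SD, cut at about 70% in these data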;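 note: higher means lower luciferase signal from less NR2E3 corepressor binding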
697 NFkB conf: lowers PMA/ionomycin-induced NF-kB signal in 697 B cells. shares compounds with 697 NFkB inh. 697 B-cell NF-kB luciferase, 16 h. inhibition, % at 4 µM. actives 35% (n = 2,000). AID 449746; in the data active = inhibition mostly above about 28%, no sharp cut-off; inactive = mostly below about 22%
Each line names hits and unclear results; the compound was inactive in the other large screens (follow-up assays come after a bar, where shown).

CC(C)n1cc(/C=N/Nc2ccc(C(=O)O)cc2)c2ccccc21	none | 697 NFkB conf inactive
COc1ccc(NS(=O)(=O)c2cc(NC(=O)c3cnc(C)cn3)ccc2N2CCCC2)cc1	none
COc1ccc(NC(=O)c2ccc(COc3ccccc3Br)o2)cc1OC	697 NFkB inh 42.7 | 697 NFkB conf inactive
COC(=O)c1cccc(C(=O)N2CCCC(C(=O)c3cc(F)ccc3F)C2)c1 (configuration not stated)	697 NFkB inh 38.7 | 697 NFkB conf inactive
O=C(Nc1ccccc1Cl)N1CCN(c2ccc3nnc(-c4ccc(F)cc4)n3n2)CC1	697 NFkB inh 36.3 | 697 NFkB conf inactive
COCCn1c(SC(C)C(=O)Nc2ncc(Cl)cc2Cl)nc2ccccc21 (configuration not stated)	none | 697 NFkB conf inactive
CC(=O)c1cccc(S(=O)(=O)Nc2cc(C(F)(F)F)ccc2N2CCOCC2)c1	697 NFkB inh 39.1 (no result: JMJD2C inh) | 697 NFkB conf 32.0
CCN(CC)S(=O)(=O)c1ccc(-c2cn3cc(Cl)ccc3n2)cc1	none
O=C1CCCCC1Nc1ccc(Br)cc1 (configuration not stated)	none (no result: NR2E3 ag-1, JMJD2C inh, 697 NFkB inh, Jurkat NFkB inh)
COc1ccccc1NC(=O)Cn1cnc2c(cnn2-c2ccc(C)c(C)c2)c1=O	none
Cc1csc(NC(=O)c2ccc(C)c([N+](=O)[O-])c2)n1	none | 697 NFkB conf inactive
COC(=O)c1cnc(Oc2ccc(NC(=O)NC(=O)c3c(F)cccc3F)cc2)cc1C(F)(F)F	none
O=C(Nc1ccc(Oc2ccccc2)nc1)C1CCN(Cc2ccco2)CC1	none
Cc1cc(NC(=O)c2ccccc2NS(=O)(=O)c2c(C)c(C)cc(C)c2C)no1	none
N#Cc1c(-c2cccnc2)c2c([nH]c1=S)CCCC2	none
COc1ccccc1-n1cnnc1SCC(=O)Nc1cc(C(C)(C)C)nn1-c1ccccc1	none
Cc1cc(N2C(=O)C(O)=C(C(=O)c3ccco3)C2c2ccc(Cl)cc2)no1 (configuration not stated)	none
Cc1noc(C)c1COC(=O)c1cccc(S(=O)(=O)N2CCOCC2)c1	none
Nc1nc(-c2ccc(-c3ccccc3)cc2)cs1	none
O=[N+]([O-])c1ccc(P(=O)(Cc2ccccc2)c2ccccc2O)cc1 (configuration not stated)	none
CCCCn1c(N)c(N(CCOC)C(=O)COC(=O)C(C)(C)Oc2ccc(Cl)cc2)c(=O)[nH]c1=O	none
CC(=O)c1c[nH]c(C(=O)Nc2ccc(N3CCCCCC3)cc2)c1	697 NFkB inh 39.8 | 697 NFkB conf inactive
CC(=O)c1ccc(NC(=O)c2cnn3ccccc23)cc1	697 NFkB inh 36.4 (no result: GalR3 antag) | 697 NFkB conf inactive
CCOC(=O)c1ccccc1N/C=C/C(=O)c1cccs1	none
C/C(=N/NC(=O)c1ccncc1)c1ccc(NC(=O)c2ccc(Cl)cc2Cl)cc1	none
Cc1cc(C)cc(Cn2cc(CN3CC(N4CCN(Cc5ccccc5F)CC4)CS3(=O)=O)nn2)c1 (configuration not stated)	none (no result: NR2E3 ag-1, JMJD2C inh, 697 NFkB inh, Jurkat NFkB inh)
COc1ccc(-n2c(C)c(C)c3c(NCCCO)ncnc32)cc1	none (no result: NR2E3 ag-1)
CCNc1nc(C)c2cc(Br)c(=O)n(CC)c2n1	697 NFkB inh 41.4 | 697 NFkB conf 40.1
CCOc1ccc(-n2c(SCC(=O)c3c(N)n(C)c(=O)n(C)c3=O)nnc2-c2cccnc2)cc1	none
COc1ccccc1C=Cc1ccnc2ccccc12	none (no result: NR2E3 ag-1, JMJD2C inh, 697 NFkB inh, Jurkat NFkB inh)
CCn1c(O)c(N=NC(=O)CNC(=O)Cc2ccccc2)c2ccccc21	none
CCOc1ccc(-c2cc(CCCC(=O)NCc3ccc(C)cc3)no2)cc1	697 NFkB inh 48.3 (no result: GalR3 antag) | 697 NFkB conf 36.8
O=C(/C=C\Nc1ccccn1)c1ccc(Cl)cc1	none | 697 NFkB conf inactive
CCOC(=O)N1CCC(N2CCN(S(=O)(=O)c3ccc([N+](=O)[O-])cc3)CC2)CC1	697 NFkB inh 35.2 | 697 NFkB conf inactive
COc1ccc(NC(=O)C(C)N2c3cccc4cccc(c34)S2(=O)=O)cc1 (configuration not stated)	none
CCc1ccc(S(=O)(=O)Nc2cccc(-c3ccc4nnc(C)n4n3)c2)s1	697 NFkB inh 38.5 | 697 NFkB conf inactive
Cc1ccc(OCc2cc(C(=O)N3CCCCCCC3)no2)cc1C	none
O=C(CSc1ncn[nH]1)N1N=C2/C(=C/c3ccccc3)CCCC2C1c1ccccc1 (configuration not stated)	none
CCCN1C(=O)c2ccc(C(=O)Nc3nccs3)cc2C1=O	none
O=C(CN1C(=O)c2ccccc2S1(=O)=O)c1ccc(OC(F)F)cc1	697 NFkB inh 39.7 (no result: GalR3 antag) | 697 NFkB conf 36.0
CCOc1cc(/C=C2\C(=N)N3N=CSC3=NC2=O)ccc1OS(=O)(=O)c1ccccc1	697 NFkB inh 43.9 | 697 NFkB conf inactive
COc1ccc(-c2nc(-c3ccc(C(=O)O)cc3)no2)cc1	none | 697 NFkB conf inactive
NC(Cc1ccc(O)cc1)C(=O)NN=Cc1ccccc1Cl (configuration not stated)	none (no result: NR2E3 ag-1, JMJD2C inh, 697 NFkB inh, Jurkat NFkB inh, NR2E3 ag-2)
CCOc1ccc(S(=O)(=O)NCc2ccncc2)cc1NC(=O)c1ccccc1	697 NFkB inh 45.5 | 697 NFkB conf 84.4
O=C(/C=C/c1c(F)cccc1Cl)N1CCc2ccccc2C1	none
S=C(c1cn(CCOc2ccccc2)c2ccccc12)N1CCCC1	none
Cc1csc(NC(=O)c2cc3ccccc3o2)n1	697 NFkB inh 35.8 | 697 NFkB conf inactive
COc1cccc(OC)c1OC(=O)c1ccccc1	none (no result: NR2E3 ag-1, JMJD2C inh, 697 NFkB inh, Jurkat NFkB inh)
CC(C)CCC(CCNCc1ccccn1)c1ccc(Cl)cc1 (configuration not stated)	none
O=C(O)CCc1nn2c3ccccc3n(Cc3ccccc3F)c2nc1=O	697 NFkB inh 40.5 | 697 NFkB conf inactive
CCCCc1cc(=O)oc2cc(OCC(=O)N(CC)CC)ccc12	697 NFkB inh 39.2 | 697 NFkB conf inactive
Fc1ccccc1-c1nc(-c2ccccc2)no1	none | 697 NFkB conf inactive
Cc1ccc(C(=O)COC(=O)CNS(=O)(=O)c2ccccc2)cc1[N+](=O)[O-]	none
Cc1nc(SCC(=O)NNC(=O)c2ccc(F)cc2)c2ccccc2n1	none (no result: NR2E3 ag-1, JMJD2C inh)
Cc1cccc(NC(=O)CNC(=O)[C@@H](Cc2ccccc2)NC(=O)[C@H]2O[C@@H](n3ccc(=O)[nH]c3=O)[C@H](O)[C@@H]2O)c1C	none (no result: NR2E3 ag-1, JMJD2C inh, 697 NFkB inh, Jurkat NFkB inh, NR2E3 ag-2)
Cn1/c(=N/NC(=O)c2ccccc2Br)sc2ccccc21	none
COc1cc(OC)cc(-c2cc3nc(C)c(CCC(=O)Nc4nc(C)cs4)c(C)n3n2)c1	697 NFkB inh 36.3 | 697 NFkB conf 39.4
COc1ccc(N2CC(C(=O)N[C@@H](C)C(=O)NCCc3ccccc3)CC2=O)cc1 (some centres not stated)	none
CN(C)c1ccc(C(=O)c2ccc(N(C)C)c3ccccc23)cc1	none | 697 NFkB conf inactive
CC(C)(CNC(=O)c1cccc(S(=O)(=O)Nc2ccc(Br)cc2)c1)N1CCOCC1	none

Assay outcomes deposited in PubChem BioAssay by several laboratories.
